This is an account of results in ChEMBL document CHEMBL1136915 (Bioorg Med Chem Lett, 2009).

Data set [1] is described as follows: Nitric oxide release in phosphate buffer at pH 7.4 incubated at 37 degC after 1.5 hrs. Also on record: concentration or dose not given beside the values. The following applies: pH 7.4, 1.5 h.
Data set [2] addresses T1, Prostaglandin G/H synthase 2 (Homo sapiens, UniProt P35354).
T1 sequence (P35354 whole entry): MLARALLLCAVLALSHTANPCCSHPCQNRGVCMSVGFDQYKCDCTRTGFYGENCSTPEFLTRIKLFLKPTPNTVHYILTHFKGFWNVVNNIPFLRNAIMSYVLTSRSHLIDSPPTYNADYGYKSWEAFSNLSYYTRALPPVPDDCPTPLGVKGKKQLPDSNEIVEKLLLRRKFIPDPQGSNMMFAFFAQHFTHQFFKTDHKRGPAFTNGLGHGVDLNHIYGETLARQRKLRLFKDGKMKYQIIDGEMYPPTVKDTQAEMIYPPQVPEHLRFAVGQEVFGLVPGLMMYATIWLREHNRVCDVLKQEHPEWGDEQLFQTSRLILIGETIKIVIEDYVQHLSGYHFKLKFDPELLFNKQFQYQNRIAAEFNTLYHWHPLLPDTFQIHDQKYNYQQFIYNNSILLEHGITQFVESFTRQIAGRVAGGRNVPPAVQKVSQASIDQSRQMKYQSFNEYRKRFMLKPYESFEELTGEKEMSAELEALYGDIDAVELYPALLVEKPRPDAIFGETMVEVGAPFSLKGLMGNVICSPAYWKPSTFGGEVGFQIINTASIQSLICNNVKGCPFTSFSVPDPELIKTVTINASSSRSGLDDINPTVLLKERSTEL
Briefly: Inhibition of human COX2 by enzyme immunoassay. Put shortly: (§1)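 COX inhibition was measured in vitro with an enzyme immunoassay kit. IC50 is the mean of two determinations, with deviation from the mean <10%. COX-2 selectivity index = COX-1 IC50/COX-2 IC50.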

The nature of data set [3]: Selectivity ratio of IC50 for ovine COX1 to IC50 for human COX2. An outline of the steps: as §1
The test system of data set [4] is Serum. The data set is described as follows: Nitric oxide release in rat serum containing phosphate buffer at pH 7.4 incubated at 37 degC after 1.5 hrs. The settings on record: pH 7.4, 1.5 h.
The target of data set [5] is T2, Prostaglandin G/H synthase 1 (Ovis aries, UniProt P05979).
T2 sequence (P05979 whole entry): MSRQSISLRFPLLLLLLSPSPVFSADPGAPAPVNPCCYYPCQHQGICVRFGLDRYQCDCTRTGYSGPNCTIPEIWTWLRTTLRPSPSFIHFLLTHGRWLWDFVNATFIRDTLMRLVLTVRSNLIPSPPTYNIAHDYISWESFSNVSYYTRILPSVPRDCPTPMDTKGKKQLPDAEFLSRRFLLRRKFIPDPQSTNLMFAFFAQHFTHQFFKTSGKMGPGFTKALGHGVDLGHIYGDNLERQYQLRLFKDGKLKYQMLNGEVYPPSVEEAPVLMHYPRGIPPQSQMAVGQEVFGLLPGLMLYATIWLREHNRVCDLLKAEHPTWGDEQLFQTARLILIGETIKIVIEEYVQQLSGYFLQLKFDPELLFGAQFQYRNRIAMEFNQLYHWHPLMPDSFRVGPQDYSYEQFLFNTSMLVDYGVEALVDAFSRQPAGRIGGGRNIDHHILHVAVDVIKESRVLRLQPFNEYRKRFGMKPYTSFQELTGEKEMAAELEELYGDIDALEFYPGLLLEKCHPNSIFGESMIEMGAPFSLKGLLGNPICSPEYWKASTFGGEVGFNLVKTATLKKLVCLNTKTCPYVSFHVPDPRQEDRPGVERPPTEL
The data set is described as follows: Inhibition of ovine COX1 by enzyme immunoassay. An outline of the steps:
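COX inhibition was measured in vitro with an enzyme immunoassay kit. COX-2 selectivity index = COX-1 IC50/COX-2 IC50.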

The test system of data set [6] is Rattus norvegicus. Briefly: Antiinflammatory activity against carrageenan-induced rat inflammation model assessed as inhibition of paw edema at 327 umol/kg, po after 3 hrs. It counts as functional. An outline of the steps:
(§2)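 Test compound was given orally to rats at the stated dose (µmol/kg), followed by carrageenan-induced paw edema.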

In data set [7] the test system is Rattus norvegicus. Briefly: Antiinflammatory activity against carrageenan-induced rat inflammation model assessed as inhibition of paw edema at 11.7 umol/kg, po after 3 hrs. Type of data set: functional. An outline of the steps: as §2
In data set [8] the test system is Rattus norvegicus. The data set is described as follows: Antiinflammatory activity against carrageenan-induced rat inflammation model assessed as inhibition of paw edema at 357 umol/kg, po after 3 hrs. Type of data set: functional. An outline of the steps:
as §2

A short description of data set [9]: Nitric oxide release in phosphate buffer containing 5 mM L-cysteine at pH 7.4 incubated at 37 degC after 1.5 hrs. The following applies: pH 7.4, 1.5 h.
Data set [10] relates to Rattus norvegicus. The data set is described as follows: Antiinflammatory activity against carrageenan-induced rat inflammation model assessed as inhibition of paw edema at 714 umol/kg, po after 3 hrs. Type of data set: functional. An outline of the steps: as §2

With `CC(=O)OCO/N=[N+](\[O-])N1CCC[C@H]1COC(=O)C(C)c1ccc(CC(C)C)cc1` (stereo partly drawn), the Activity in data set [1] is recorded as 4.4%; in data set [4], 79.5%. The results for the IC50 in [2] and in data set [5] were 6.4 µM and above 100 µM, respectively. Besides, the Ratio IC50 in [3] was above 15. Further, the inhibition in vivo at 327 µmol/kg in data set [6] was 57.1%.

On to `COc1ccc2c(c1)c(CC(=O)O)c(C)n2C(=O)c1ccc(Cl)cc1` [INDOMETHACIN], for which the inhibition in vivo at 11.7 µmol/kg in data set [7] worked out at 50%.

`CC(=O)Oc1ccccc1C(=O)OC(CO[N+](=O)[O-])CO[N+](=O)[O-]`: the Activity in data set [1] was 3.6%; in data set [9], 7.8%. Further, the inhibition in vivo at 357 µmol/kg in data set [8] worked out at 30.5%. Further, the half-inhibitory concentration (IC50) was 7.7 µM in data set [2] and above 100 µM in data set [5]. The Ratio IC50 in [3] was above 13.

Take `[Na+].[O-]/N=[N+](\[O-])N1CCC[C@H]1CO`: the Activity in [1] came out at 84.5%; in [4] it was 84.8%.

On to `COc1ccc2c(c1)c(CC(=O)OC[C@@H]1CCCN1/[N+]([O-])=N/OCOC(C)=O)c(C)n2C(=O)c1ccc(Cl)cc1`, for which the inhibition in vivo at 11.7 µmol/kg in data set [7] is 53.6%. For the same compound, the results for the Activity in data set [1] and in data set [4] were 7.9% and 80.7%, respectively. Moreover, the concentration for half-maximal inhibition (IC50) in data set [2] was 9.3 µM; in data set [5] it was above 100 µM. Further, the Ratio IC50 in data set [3] is above 10.

For `CC(C)Cc1ccc(C(C)C(=O)O)cc1` (stereo not drawn) [IBUPROFEN], the inhibition in vivo at 327 µmol/kg in data set [6] worked out at 50%.

In the case of `O=[N+]([O-])OCC(CO[N+](=O)[O-])O[N+](=O)[O-]` [NITROGLYCERIN], the figures for the Activity in data set [1] and in [9] were 2.8% and 10.1%, respectively.

`CC(C)Cc1ccc(C(C)C(=O)OC(CO[N+](=O)[O-])CO[N+](=O)[O-])cc1` (stereo not drawn): the results for the Activity in [1] and in data set [9] were 3.4% and 6.8%, respectively. Also, the IC50 is 1.7 µM in data set [2] and above 100 µM in [5]. Also, the Ratio IC50 in data set [3] is above 58. Moreover, in [6], the inhibition in vivo at 327 µmol/kg amounted to 59.1%.

For `COc1ccc2c(c1)c(CC(=O)OC(CO[N+](=O)[O-])CO[N+](=O)[O-])c(C)n2C(=O)c1ccc(Cl)cc1`, the inhibition in vivo at 11.7 µmol/kg in data set [7] was found to be 42.2%. Also, the Activity in data set [1] is 3.8%; in [9], 7.4%. The half-inhibitory concentration (IC50) in data set [2] is 0.6 µM; in [5], above 100 µM. Further, the Ratio IC50 in data set [3] was above 166.

On to `CC(=O)OCO/N=[N+](\[O-])N1CCC[C@H]1COC(=O)c1ccccc1OC(C)=O`, for which the Activity worked out at 7.4% in data set [1] and 50.6% in data set [4]. For the same compound, the inhibition in vivo at 357 µmol/kg in data set [8] turned out to be 23.7%. In addition, the IC50 in data set [2] was 2.2 µM; in data set [5], above 100 µM. In addition, the Ratio IC50 in data set [3] was above 45.

Turning to `CC(=O)Oc1ccccc1C(=O)O` [ASPIRIN], in data set [10], the inhibition in vivo at 714 µmol/kg came out at 50%.
